Hsp70 activator – Hsp70 transcriptional activators, primary screen, cell-based, HeLa, Hsp70 promoter luciferase, luminescence, 10 µM. 0.04% of 200,000 active. AID 1203, 2008. HeLa Hsp70 promoter luciferase reporter; scaled: vehicle 0, proteasome-inhibitor control 100%. activation, % at 10 µM;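 active = activation above the mean across all tested compounds plus 3 SD, cutoff set per campaign, cut at about 5.5% in these data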;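 note: 100% = MG132 at 30 µM as the positive control and 0% = DMSO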
L major viab – Leishmania major promastigote growth inhibition, primary screen. AID 1063, 2008. inhibition, % at 10 µM. 9% of 200,000 active. Leishmania major promastigotes, resazurin fluorescence viability; in the data active = inhibition above about 50%;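 note: promastigotes grown with compound for 44 hours at 28 °C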
HSF1 inhib – HSF1 inhibitors in luciferase reporter cells, primary screen, cell-based, NIH3T3, luminescence; AID 2098, 2009; 0.77% of 300,000 active; NIH3T3-HGL HSE-luciferase, MG132-induced, luminescence 8 h; stronger effect = lower value; activity change, negative = inhibition, % at 7.5 µM (by protocol);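 active = more than half of replicate wells show activity change below -50%, luminescence cut by over half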;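 note: luciferase reports HSF-1 transcriptional activity via heat shock element; 0% = median of DMSO wells and -100% = zero luminescence signal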
HSF-1 act – HSF-1 activators, primary screen, NIH3T3-HGL cells, MG132 stress, luminescence, single point; NIH3T3-HGL HSF-1 luciferase reporter, 8 h; 100% = twice DMSO control signal; activation, % at 9 µM; 1.7% of 300,000 active; AID 504408, 2011;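 active = mean replicate activation of at least 50% with a set share of replicates each reaching 50%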;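 note: 0% = median of the neutral control wells and 100% = twice that signal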
T cruzi repl – inhibitors of intracellular T. cruzi growth, primary screen, luminescence, NIH3T3 host cells | T. cruzi beta-gal in NIH3T3, 90 h | inhibition, % (test concentration not listed) | 1.4% of 300,000 active;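 active = mean inhibition across valid replicates above about 55%, limit read from the data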;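 note: signal also drops with host cell toxicity which is not excluded here; 0% = plate median of DMSO wells and 100% = zero luminescence signal; higher percent means less beta-gal luminescence so fewer parasites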
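Material: NIH/3T3 host cells with β-galactosidase reporter T. cruzi; Input: 5,000 host fibroblasts per well; Medium: DMEM, 2% fetal bovine serum; Compound: 50 nL DMSO compound solution per well; Schedule: 3 h host attachment, then at least 90 h co-culture; Detection: luminescent β-galactosidase signal after 60 min lysis.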
The depositor's hits bear a star; ? = inconclusive; nt = not tested or not shown. The full list was thinned out, with hits kept by preference.

SMILES	Hsp70 activator	L major viab	HSF1 inhib	HSF-1 act	T cruzi repl
C/C(=N\NC(=O)c1nnn(-c2nonc2N)c1CSc1ccc(Cl)cc1)c1cccnc1	nt	nt	-7	-12	4
O=C(C1CCCCC1)N(CCN1CCCC1)c1nc2ccccc2s1	0	2	4	2	57*
CCOc1ccc2nc(NC(=O)c3cnccn3)sc2c1	0	29	47	99*	-19
COc1cc(/C=C2/NC(=O)N(Cc3ccccc3F)C2=O)cc(OC)c1O	0	-4	13	21	10
CCC(C)(C)n1nnnc1C(c1cccnc1)N1CCN(c2cccc(C(F)(F)F)c2)CC1 (configuration not stated)	0	95*	-2	-2	62*
CC(=O)N1CC(=O)N=C1SCC(=O)Nc1nc(C)c(-c2ccccc2)s1	0	96*	3	13	10
CCN(CC)S(=O)(=O)c1ccc(-c2nnc(SCC(=O)Nc3nc(C)cs3)o2)cc1	0	9	-10	3	-20
CC1=NN(C(=O)COc2ccc(C)c(C)c2)C(O)(c2ccccc2)C1 (configuration not stated)	0	-2	-5	4	6
COc1ccc(Cl)cc1NC(=O)COC(=O)CNC(=O)c1ccc([N+](=O)[O-])c(C)c1	0	56*	-12	-7	-8
Cc1ccc(C(=O)NC(N2CCCC2)C(Cl)(Cl)Cl)cc1 (configuration not stated)	0	0	0	-11	-4
O=C(Nc1ccc(C(F)(F)F)cc1)N1CCN(c2ccnc3cc(Cl)ccc23)CC1	nt	nt	-5	6	69*
COC(=O)C(Cc1ccccc1)NC(=O)CNC(=O)c1sc2ccccc2c1Cl (configuration not stated)	nt	nt	-53*	-63	8
CCc1ccc(CNCCSc2nnnn2C)cc1	0	8	-2	14	29
COc1ccccc1N1CCN(CCCCN2C(=O)C3CCCCN3C2=O)CC1 (configuration not stated)	nt	nt	-1	22	3
CSCC[C@H](NC(=O)C(C)Oc1ccc(Cl)cc1)c1nc2ccccc2[nH]1 (some centres not stated)	0	7	12	20	2
Cc1cc(C)c(S(=O)(=O)N2CCC(C(=O)NCc3ccco3)CC2)c(C)c1	0	-3	8	54*	-6
CCc1ccc(NC(=O)c2cc(-c3ccco3)on2)cc1	0	0	39	80*	-6
CC(C)CCNC(=O)C1CCCN1C(=O)NC1CCCCC1 (configuration not stated)	0	-4	-72*	-76	3
FC(F)Oc1ccc(NC(=S)N2CCN(Cc3ccccc3)CC2)cc1	0	80*	-6	-14	-6
Cc1ccc(N2CN=c3s/c(=C\c4ccccn4)c(=O)n3C2)cc1	0	-4	-52*	-59	-3
O=C(NCCCN1CCOCC1)c1sc2ccccc2c1Cl	0	80*	-1	18	0
CC(C)CN(C(=O)c1nn(C)c(=O)c2ccccc12)c1nc2ccccc2s1	0	52*	6	-3	-4
CCNC(=O)NC(=O)COC(=O)CCCSc1nc2ccccc2s1	0	-4	-9	-25	-1
CSc1ccc(CNc2ccccc2)cc1	0	100*	-5	2	-8
CCOC(=O)C1(Cc2ccccc2)CCN(Cc2cccn2-c2nccs2)CC1	0	7	-1	22	7
SMILES	Hsp70 activator	L major viab	HSF1 inhib	HSF-1 act	T cruzi repl
COCCNC(=O)CSc1nc(-c2ccc(OC)c(OC)c2)cc(C(F)(F)F)n1	0	-2	-9	16	8
CCC1CCCCN1CCCNC(=O)CSc1nc2nc(C)c(Cc3ccc(C)cc3)c(C)n2n1 (configuration not stated)	nt	nt	-66*	-75	15
CCN(CC(=O)Nc1cc(C)nn1-c1nc(C)cc(C)n1)Cc1ccccc1	0	53*	1	-8	17
CCCC(C(=O)NC1CCCC1)N(Cc1ccccc1Cl)C(=O)c1snc(C(N)=O)c1N (configuration not stated)	nt	nt	8	18	21
COc1ccc(N=C2SC(CC(=O)Nc3cccc(Cl)c3)C(=O)N2Cc2ccco2)cc1 (configuration not stated)	0	98*	5	1	40
CC1=NOC(=O)/C1=C\c1ccc(-c2cc(Cl)ccc2Cl)o1	0	99*	-3	13	-36
O=C(CC(=O)N/N=C/c1ccc(C(=O)O)cc1)NCCc1ccccc1	nt	nt	-3	-5	10
CCN=c1scc(-c2cccs2)n1/N=C/c1cc(OC)ccc1O	0	75*	nt	nt	nt
COc1cc(OC)c(C(=O)OCC(=O)NCCC2=CCCCC2)cc1OC	nt	nt	0	8	-6
Cc1ccccc1-n1nc(C)c2cc(C(=O)N3CCN(S(=O)(=O)c4ccc(Cl)cc4)CC3)sc21	0	38	20	18	35
COCCn1cnc2c1c(=O)n(CC(=O)OCC(=O)NCCCc1ccccc1)c(=O)n2Cc1ccccc1	0	51*	1	9	-13
O=C(Nc1nnc(-c2cccs2)o1)c1cc(-c2ccccc2)nc2ccccc12	0	-4	7	3	20
N#CCSc1nc2sc3c(c2c(=O)n1C1CCCCC1)CCCC3	0	56*	2	-7	2
COCCN(C(=S)Nc1cccc(OC)c1)C1CCN(C(C)=O)CC1	0	26	9	22	-6
Cc1ccc(CNC(=O)c2ccc(Cn3cc(-c4ccc(C)cc4)nc3-c3ccncc3)cc2)cc1	nt	nt	44	?	45
COC(=O)c1[nH]c2ccc(Br)cc2c1NC(=O)C(C)N1CCN(C2CCCCC2)CC1 (configuration not stated)	0	100*	1	-4	36
N#Cc1ccccc1S(=O)(=O)Nc1ccc2c(c1)OCCO2	nt	nt	-8	-1	0
Cc1nc(C)n(CCNS(=O)(=O)c2ccc(C)c(C)c2)n1	nt	nt	-6	3	-6
CCC(=O)OCCNc1cc(Sc2nccn2C)c2nonc2c1[N+](=O)[O-]	0	85*	400	437*	55*
O=C(CN1CCN(S(=O)(=O)c2ccccc2F)CC1)NC1CCCC1	0	-4	-3	2	7
C=CCOc1c(Br)cc(CNc2ccc(NC(=O)C(C)C)c(OC)c2)cc1OC	0	99*	4	19	43
Cc1cc(OC(C)C(=O)NNC(=O)Nc2ccc(F)cc2F)cc(C)c1Cl (configuration not stated)	nt	nt	5	19	1
O=[N+]([O-])c1ccc(N2CCN(CC3CCCCC3)CC2)cc1	nt	nt	-1	-4	2
Cc1ccc(-c2nc3cc(N)ccc3o2)cc1	0	46	10	4	3

Assay outcomes deposited in PubChem BioAssay by several laboratories.
